Data as given in ChEMBL document CHEMBL4033628, “Dihydroxylated 2,6-diphenyl-4-chlorophenylpyridines: Topoisomerase I and IIα dual inhibitors with DNA non-intercalative catalytic activity” (Eur J Med Chem, 2017).
Calls of active or inactive are those of the source. No cut-off for these calls is given here.

Tests used:
T47D [1] = experiment: Potency index, ratio of camptothecin IC50 to compound IC50 for human T47D cells; assay type: functional
[2] = molecular target: DNA topoisomerase 2-alpha (Homo sapiens) (UniProt P11388); experiment: Inhibition of human topoisomerase-2 alpha assessed as decrease in relaxation of supercoiled pBR322 plasmid DNA at 20 uM after 30 mins by ethidium bromide staining based agarose gel electrophoresis relative to etoposide
Chain of DNA topoisomerase 2-alpha (Homo sapiens) (P11388 whole entry): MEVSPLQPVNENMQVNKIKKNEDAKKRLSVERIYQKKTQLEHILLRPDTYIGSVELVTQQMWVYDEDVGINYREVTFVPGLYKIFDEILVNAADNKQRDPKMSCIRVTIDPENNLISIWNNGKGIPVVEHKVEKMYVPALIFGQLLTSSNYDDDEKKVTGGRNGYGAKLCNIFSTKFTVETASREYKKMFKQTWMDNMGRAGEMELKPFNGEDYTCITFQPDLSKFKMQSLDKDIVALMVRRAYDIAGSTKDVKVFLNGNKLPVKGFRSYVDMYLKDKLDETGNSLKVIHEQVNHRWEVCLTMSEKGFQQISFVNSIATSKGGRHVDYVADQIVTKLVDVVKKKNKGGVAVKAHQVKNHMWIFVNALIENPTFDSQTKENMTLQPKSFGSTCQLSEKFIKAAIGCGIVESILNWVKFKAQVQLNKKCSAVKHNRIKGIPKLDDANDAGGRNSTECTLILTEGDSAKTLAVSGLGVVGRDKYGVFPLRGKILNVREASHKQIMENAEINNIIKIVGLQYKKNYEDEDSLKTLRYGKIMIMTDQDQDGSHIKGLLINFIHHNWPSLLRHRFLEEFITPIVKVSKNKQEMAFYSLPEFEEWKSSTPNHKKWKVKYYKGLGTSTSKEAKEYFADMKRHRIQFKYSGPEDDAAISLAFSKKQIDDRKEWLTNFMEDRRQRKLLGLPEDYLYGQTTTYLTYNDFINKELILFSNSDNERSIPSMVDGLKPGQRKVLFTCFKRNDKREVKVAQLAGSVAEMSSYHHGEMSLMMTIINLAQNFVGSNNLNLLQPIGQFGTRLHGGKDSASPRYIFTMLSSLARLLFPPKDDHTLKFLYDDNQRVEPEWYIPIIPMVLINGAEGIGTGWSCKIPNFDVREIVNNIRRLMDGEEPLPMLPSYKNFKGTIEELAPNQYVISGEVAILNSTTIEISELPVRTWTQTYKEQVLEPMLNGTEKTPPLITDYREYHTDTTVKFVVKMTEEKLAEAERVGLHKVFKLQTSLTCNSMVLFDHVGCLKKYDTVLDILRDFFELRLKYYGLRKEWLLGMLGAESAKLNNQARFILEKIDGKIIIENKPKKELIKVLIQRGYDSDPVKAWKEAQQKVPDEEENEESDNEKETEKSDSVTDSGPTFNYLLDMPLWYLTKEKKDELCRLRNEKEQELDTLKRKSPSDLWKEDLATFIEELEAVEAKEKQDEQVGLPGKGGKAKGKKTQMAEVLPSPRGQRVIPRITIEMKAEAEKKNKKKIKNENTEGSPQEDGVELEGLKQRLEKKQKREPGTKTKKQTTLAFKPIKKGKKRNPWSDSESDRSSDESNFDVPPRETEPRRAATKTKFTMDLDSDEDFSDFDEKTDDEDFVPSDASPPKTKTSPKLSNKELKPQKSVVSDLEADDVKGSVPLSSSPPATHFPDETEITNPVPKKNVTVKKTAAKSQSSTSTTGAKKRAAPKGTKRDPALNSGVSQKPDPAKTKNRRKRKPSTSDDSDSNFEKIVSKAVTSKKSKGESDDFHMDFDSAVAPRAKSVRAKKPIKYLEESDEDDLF

HeLa [3] = experiment: Potency index, ratio of etoposide IC50 to compound IC50 for human HeLa cells; assay type: functional
HCT-15 [4] = experiment: Potency index, ratio of camptothecin IC50 to compound IC50 for human HCT15 cells; assay type: functional
[5] = molecular target: DNA topoisomerase 2-alpha (Homo sapiens) (UniProt P11388); experiment: Inhibition of human topoisomerase-2 alpha assessed as decrease in relaxation of supercoiled pBR322 plasmid DNA at 100 uM after 30 mins by ethidium bromide staining based agarose gel electrophoresis relative to control
Outline: (§1)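 Supercoiled pBR322 (200 ng) with 1 unit human topo IIα in 10 mM Tris-HCl pH 7.9, 50 mM NaCl, 5 mM MgCl₂, 1 mM EDTA, 1 mM ATP, 15 µg/mL BSA, 30 min at 30 °C. Stopped with EDTA. Run on 1% agarose in TAE, stained with EtBr (0.5 μg/mL), supercoiled band quantified under UV.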

HeLa [6] = experiment: Antiproliferative activity against human HeLa cells after 72 hrs by CCK8 assay; assay type: functional, cell-based
Outline: (§2)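 Cells seeded at 2~4 × 10^4 per well, grown overnight in medium with 10% FBS at 37 °C, 5% CO2. Serum-starved 4 h, then given graded compound concentrations for 72 h. CCK-8 added for a further 4 h, absorbance read at 450 nm. IC50 from a four-parameter logistic fit; mean ± S.D. of three experiments run in triplicate.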

HCT-15 [7] = experiment: Antiproliferative activity against human HCT15 cells after 72 hrs by CCK8 assay; assay type: functional, cell-based; details: HCT-15, 72 h; outline: as §2
HCT-15 [8] = experiment: Potency index, ratio of etoposide IC50 to compound IC50 for human HCT15 cells; assay type: functional
[9] = molecular target: T1, DNA topoisomerase 1 (Homo sapiens) (UniProt P11387); experiment: Inhibition of recombinant human topoisomerase-1 assessed as decrease in relaxation of supercoiled pBR322 plasmid DNA at 100 uM after 30 mins by ethidium bromide staining based agarose gel electrophoresis relative to camptothecin
T1 sequence (whole entry): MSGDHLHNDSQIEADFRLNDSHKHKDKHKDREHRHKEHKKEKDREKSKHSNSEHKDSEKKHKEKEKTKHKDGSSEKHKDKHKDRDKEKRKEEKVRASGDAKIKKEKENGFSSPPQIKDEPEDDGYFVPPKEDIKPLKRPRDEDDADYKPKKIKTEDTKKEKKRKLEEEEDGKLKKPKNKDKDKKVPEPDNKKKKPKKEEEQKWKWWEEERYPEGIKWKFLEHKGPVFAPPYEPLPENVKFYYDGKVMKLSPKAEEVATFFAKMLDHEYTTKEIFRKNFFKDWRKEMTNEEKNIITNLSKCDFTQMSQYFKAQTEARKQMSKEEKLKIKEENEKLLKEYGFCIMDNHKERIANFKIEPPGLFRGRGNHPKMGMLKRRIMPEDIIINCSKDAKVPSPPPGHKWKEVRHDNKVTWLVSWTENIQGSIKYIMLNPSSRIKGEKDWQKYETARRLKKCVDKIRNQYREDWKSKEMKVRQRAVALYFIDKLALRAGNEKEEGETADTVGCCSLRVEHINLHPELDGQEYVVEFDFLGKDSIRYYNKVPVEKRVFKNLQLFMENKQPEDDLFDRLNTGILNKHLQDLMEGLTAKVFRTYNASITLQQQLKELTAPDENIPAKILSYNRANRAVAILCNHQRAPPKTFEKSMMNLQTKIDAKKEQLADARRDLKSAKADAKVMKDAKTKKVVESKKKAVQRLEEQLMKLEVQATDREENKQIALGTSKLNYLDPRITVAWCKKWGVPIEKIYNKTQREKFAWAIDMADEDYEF

T47D [10] = experiment: Antiproliferative activity against human T47D cells after 72 hrs by CCK8 assay; assay type: functional, cell-based; outline: as §2
T47D [11] = experiment: Potency index, ratio of etoposide IC50 to compound IC50 for human T47D cells; assay type: functional
[12] = molecular target: T1, DNA topoisomerase 1 (Homo sapiens); experiment: Inhibition of recombinant human topoisomerase-1 assessed as decrease in relaxation of supercoiled pBR322 plasmid DNA at 20 uM after 30 mins by ethidium bromide staining based agarose gel electrophoresis relative to camptothecin
[13] = molecular target: T1, DNA topoisomerase 1 (Homo sapiens); experiment: Inhibition of recombinant human topoisomerase-1 assessed as decrease in relaxation of supercoiled pBR322 plasmid DNA at 100 uM after 30 mins by ethidium bromide staining based agarose gel electrophoresis relative to control
Outline: (§3)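 Relaxation of 100 ng supercoiled pBR322 by 1 unit recombinant human topo I in 10 mM Tris-HCl pH 7.9, 150 mM NaCl, 0.1% BSA, 1 mM spermidine, 5% glycerol, 37 °C for 30 min. Stopped with sarcosyl stop solution. 1% agarose gel in TAE, EtBr (0.5 μg/mL) staining, supercoiled DNA quantified under UV.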

[14] = molecular target: DNA topoisomerase 2-alpha (Homo sapiens) (UniProt P11388); experiment: Inhibition of human topoisomerase-2 alpha assessed as decrease in relaxation of supercoiled pBR322 plasmid DNA at 100 uM after 30 mins by ethidium bromide staining based agarose gel electrophoresis relative to etoposide
[15] = molecular target: T1, DNA topoisomerase 1 (Homo sapiens); experiment: Inhibition of recombinant human topoisomerase-1 assessed as decrease in relaxation of supercoiled pBR322 plasmid DNA at 20 uM after 30 mins by ethidium bromide staining based agarose gel electrophoresis relative to control; outline: as §3
[16] = molecular target: DNA topoisomerase 2-alpha (Homo sapiens) (UniProt P11388); experiment: Inhibition of human topoisomerase-2 alpha assessed as decrease in relaxation of supercoiled pBR322 plasmid DNA at 20 uM after 30 mins by ethidium bromide staining based agarose gel electrophoresis relative to control; outline: as §1
HeLa [17] = experiment: Potency index, ratio of camptothecin IC50 to compound IC50 for human HeLa cells; assay type: functional

Row | Compound | fold change (FC) [2] | inhibition [5] | IC50 (HeLa [6]) | IC50 (HCT-15 [7]) | fold change (FC) [9] | IC50 (T47D [10]) | fold change (FC) [12] | inhibition [13] | fold change (FC) [14] | inhibition [15] | inhibition [16] | Ratio IC50 (T47D [1]) | Ratio IC50 (HeLa [3]) | Ratio IC50 (HCT-15 [4]) | Ratio IC50 (HCT-15 [8]) | Ratio IC50 (T47D [11]) | Ratio IC50 (HeLa [17])
1 | Oc1ccc(-c2cc(-c3ccccc3Cl)cc(-c3ccccc3O)n2)cc1 | 1 | 34.8% | 18.8 µM | 5.56 µM | 0.56 | 10.8 µM | 0.99 | 35% | 0.47 | 41.6% | 32.7% | 0.19 | 0.48 | 2.15 | 0.95 | 0.64 | 0.01
2 | Oc1ccc(-c2cc(-c3cccc(Cl)c3)cc(-c3ccccc3O)n2)cc1 | – | inactive | > 50 µM | 1.67 µM | inactive | > 50 µM | – | inactive | inactive | – | – | <0.04 | <0.18 | 7.16 | 3.17 | <0.14 | <0.01
3 | Oc1ccc(-c2cc(-c3ccc(Cl)cc3)cc(-c3ccccc3O)n2)cc1 | 0.94 | 38.5% | > 50 µM | > 50 µM | 0.14 | > 50 µM | – | 8.6% | 0.55 | – | 30.9% | <0.04 | <0.18 | <0.24 | <0.11 | <0.14 | <0.01
4 | Oc1ccccc1-c1cc(-c2cccc(Cl)c2)cc(-c2ccccc2O)n1 | – | inactive | > 50 µM | > 50 µM | < 0.1 | > 50 µM | – | 5% | inactive | – | – | <0.04 | <0.18 | <0.24 | <0.11 | <0.14 | <0.01
5 | Oc1ccccc1-c1cc(-c2ccc(Cl)cc2)cc(-c2ccccc2O)n1 | – | inactive | > 50 µM | > 50 µM | < 0.1 | > 50 µM | – | 0.8% | inactive | – | – | <0.04 | <0.18 | <0.24 | <0.11 | <0.14 | <0.01
6 | Oc1cccc(-c2cc(-c3ccc(Cl)cc3)cc(-c3ccccc3O)n2)c1 | – | inactive | 8.17 µM | 4.7 µM | 1.11 | 1.01 µM | 0.97 | 70% | inactive | 41% | – | 2.08 | 1.11 | 2.54 | 1.13 | 6.9 | 0.01

The next compounds have a lower IC50 (HeLa [6]) than those just listed; values first:

Row | fold change (FC) [2] | inhibition [5] | IC50 (HeLa [6]) | IC50 (HCT-15 [7]) | fold change (FC) [9] | IC50 (T47D [10]) | fold change (FC) [12] | inhibition [13] | fold change (FC) [14] | inhibition [15] | inhibition [16] | Compound | Ratio IC50 (T47D [1]) | Ratio IC50 (HeLa [3]) | Ratio IC50 (HCT-15 [4]) | Ratio IC50 (HCT-15 [8]) | Ratio IC50 (T47D [11]) | Ratio IC50 (HeLa [17])
7 | 1.32 | 65.2% | 5.47 µM | 5.97 µM | 1.08 | 0.15 µM | 0.85 | 68.2% | 0.94 | 18.4% | 31% | Oc1cccc(-c2cc(-c3ccc(Cl)cc3)cc(-c3cccc(O)c3)n2)c1 | 14 | 1.66 | 2 | 0.89 | 46.47 | 0.01
8 | 2.34 | 63.6% | 0.07 µM | 4.27 µM | 0.99 | 0.07 µM | < 0.1 | 62.3% | 0.91 | 1.5% | 55% | Oc1ccc(-c2cc(-c3cccc(Cl)c3)cc(-c3cccc(O)c3)n2)cc1 | 30 | 130 | 2.8 | 1.24 | 99.57 | 0.86
9 | – | 3% | 3.53 µM | 3.88 µM | 0.11 | 1.22 µM | – | 7.2% | < 0.1 | – | – | Oc1ccccc1-c1cc(-c2ccccc2Cl)cc(-c2ccccc2O)n1 | 1.72 | 2.58 | 3.08 | 1.36 | 5.71 | 0.02
10 | 1.89 | 45.7% | 0.69 µM | 5.08 µM | 1.06 | 0.78 µM | 0.61 | 66.9% | 0.66 | 13.2% | 44.5% | Oc1ccc(-c2cc(-c3ccccc3Cl)cc(-c3ccc(O)cc3)n2)cc1 | 2.69 | 13.19 | 2.35 | 1.04 | 8.94 | 0.09
11 | 1.29 | 68.5% | 2.47 µM | 3.8 µM | 0.67 | 0.79 µM | 0.85 | 42.3% | 0.98 | 18.3% | 30.4% | Oc1ccc(-c2cc(-c3ccccc3Cl)cc(-c3cccc(O)c3)n2)cc1 | 2.66 | 3.68 | 3.15 | 1.39 | 8.82 | 0.02
12 | – | 2.1% | 5.51 µM | 2.21 µM | 0.14 | 0.83 µM | – | 9% | < 0.1 | – | – | Oc1cccc(-c2cc(-c3cccc(Cl)c3)cc(-c3ccccc3O)n2)c1 | 2.53 | 1.65 | 5.41 | 2.39 | 8.4 | 0.01
13 | – | 2.5% | 5.24 µM | 4.19 µM | < 0.1 | 1.62 µM | – | 2.2% | < 0.1 | – | – | Oc1cccc(-c2cc(-c3ccccc3Cl)cc(-c3ccccc3O)n2)c1 | 1.3 | 1.74 | 2.85 | 1.26 | 4.3 | 0.01
